Test results published in ChEMBL document CHEMBL4024716, “Pronounced anti-proliferative activity and tumor cell selectivity of 5-alkyl-2-amino-3-methylcarboxylate thiophenes” (Eur J Med Chem, 2017).

Experiments:
[1] = Drug uptake in cytoplasm of human PC3 cells at 10 uM measured immediately by confocal fluorescence microscopic method; type: ADME
[2] = Drug uptake in nucleus of human PC3 cells at 10 uM measured immediately by confocal fluorescence microscopic method; type: ADME, cell-based
[3] = Drug uptake in golgi apparatus of human PC3 cells co-expressing RFP at 10 uM by confocal microscopic analysis; type: ADME
How it was run: (§1)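 Cells were transduced with BacMam baculovirus (50 particles/cell) for 16–24 h to express organelle-targeted RFP (Golgi, lysosomes, early/late endosomes, mitochondria, ER). After two phenol red-free DMEM rinses, 10 μM NBD-labelled compound was added, and red and green signals were imaged immediately by confocal microscopy.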

[4] = Drug uptake in lysosomes of human PC3 cells co-expressing RFP at 10 uM by confocal microscopic analysis; type: ADME, Lysosome; how it was run: as §1
[5] = Drug uptake in early endosome of human PC3 cells co-expressing RFP at 10 uM by confocal microscopic analysis; type: ADME; how it was run: as §1
[6] = Drug uptake in late endosome of human PC3 cells co-expressing RFP at 10 uM by confocal microscopic analysis; type: ADME; how it was run: as §1
[7] = Drug uptake in mitochondria of human PC3 cells co-expressing RFP at 10 uM by confocal microscopic analysis; type: ADME; how it was run: as §1
[8] = Drug uptake in endoplasmic reticulum of human PC3 cells co-expressing RFP at 10 uM by confocal microscopic analysis; type: ADME; how it was run: as §1
[9] = Drug uptake in nucleus of human PC3 cells co-expressing RFP at 10 uM by confocal microscopic analysis; type: ADME, cell-based; how it was run: as §1
[10] = (§2) Drug uptake in nucleus of human PC3/TJ191 cells co-expressing RFP at 10 uM by confocal microscopic analysis; type: ADME
[11] = Drug uptake in nuclear membrane of human PC3 cells co-expressing RFP at 10 uM by confocal microscopic analysis; type: ADME, cell membranes; how it was run: as §1
[12] = Drug uptake in golgi apparatus of human PC3/TJ191 cells co-expressing RFP at 10 uM by confocal microscopic analysis; type: ADME
[13] = Drug uptake in lysosomes of human PC3/TJ191 cells co-expressing RFP at 10 uM by confocal microscopic analysis; type: ADME, Lysosome
[14] = Drug uptake in early endosome of human PC3/TJ191 cells co-expressing RFP at 10 uM by confocal microscopic analysis; type: ADME
[15] = Drug uptake in late endosome of human PC3/TJ191 cells co-expressing RFP at 10 uM by confocal microscopic analysis; type: ADME
[16] = Drug uptake in mitochondria of human PC3/TJ191 cells co-expressing RFP at 10 uM by confocal microscopic analysis; type: ADME
[17] = Drug uptake in endoplasmic reticulum of human PC3/TJ191 cells co-expressing RFP at 10 uM by confocal microscopic analysis; type: ADME
[18] = as §2; type: ADME; remark: listed apart in the source
[19] = Drug uptake in nuclear membrane of human PC3/TJ191 cells co-expressing RFP at 10 uM by confocal microscopic analysis; type: ADME, cell membranes
[20] = Drug uptake in cytoplasm of human CEM cells at 10 uM measured immediately by confocal fluorescence microscopic method; type: ADME
[21] = Drug uptake in cytoplasm of human HeLa cells at 10 uM measured immediately by confocal fluorescence microscopic method; type: ADME, cell-based
[22] = Drug uptake in nucleus of human CEM cells at 10 uM measured immediately by confocal fluorescence microscopic method; type: ADME, cell-based
[23] = Drug uptake in nucleus of human HeLa cells at 10 uM measured immediately by confocal fluorescence microscopic method; type: ADME, cell-based
[24] = Drug uptake in nucleus of human CEM cells at 10 uM measured after incubation by confocal fluorescence microscopic method; type: ADME, cell-based
[25] = Drug uptake in nucleus of human PC3 cells at 10 uM measured after incubation by confocal fluorescence microscopic method; type: ADME, cell-based
[26] = Drug uptake in nucleus of human HeLa cells at 10 uM measured after incubation by confocal fluorescence microscopic method; type: ADME, cell-based
MOLT-4 = assay: Cytotoxicity against human MOLT4 cells after 72 to 96 hrs by coulter counter method; type: functional, cell-based
Raji = assay: Cytotoxicity against human Raji cells after 72 to 96 hrs by coulter counter method; type: functional, cell-based
PC-3 = assay: Cytotoxicity against human PC3 cells after 72 to 96 hrs by coulter counter method
Huh-7 = assay: Cytotoxicity against human HuH7 cells after 72 to 96 hrs by coulter counter method; type: functional, cell-based
CAKI-1 = assay: Cytotoxicity against human Caki1 cells after 72 to 96 hrs by coulter counter method; type: functional, cell-based
[27] = Selectivity ratio of IC50 for human Raji cells to IC50 for human CEM cells; type: functional
HeLa [28] = assay: Selectivity ratio of IC50 for human HeLa cells to IC50 for human PC3 cells; type: functional
CCRF-CEM = assay: Cytotoxicity against human CEM cells after 72 to 96 hrs by coulter counter method
HeLa [29] = assay: Cytotoxicity against human HeLa cells after 72 to 96 hrs by coulter counter method; type: functional, cell-based

COC(=O)c1cc(CCCCCCCNc2ccc([N+](=O)[O-])c3nonc23)sc1N
Drug uptake [1]: Active
Drug uptake [2]: Not Active
Drug uptake [3]: Not Active
Drug uptake [4]: Not Active
Drug uptake [5]: Not Active
Drug uptake [6]: Not Active
Drug uptake [7]: Active
Drug uptake [8]: Active
Drug uptake [9]: Active
Drug uptake [10]: Active
Drug uptake [11]: Active
Drug uptake [12]: Not Active
Drug uptake [13]: Not Active
Drug uptake [14]: Not Active
Drug uptake [15]: Not Active
Drug uptake [16]: Not Active
Drug uptake [17]: Active
Drug uptake [18]: Active
Drug uptake [19]: Active

COC(=O)c1cc(CCCCCCCNS(=O)(=O)c2cccc3c(N(C)C)cccc23)sc1N
Drug uptake [20]: Active
Drug uptake [1]: Active
Drug uptake [21]: Active
Drug uptake [22]: Not Active
Drug uptake [2]: Not Active
Drug uptake [23]: Not Active
Drug uptake [24]: Not Active
Drug uptake [25]: Not Active
Drug uptake [26]: Not Active

CCc1cc(C(=O)OC)c(N)s1
IC50 (MOLT-4): 29 µM
IC50 (Raji): > 250 µM
IC50 (PC-3): 27 µM
IC50 (Huh-7): 84 µM
IC50 (CAKI-1): 92 µM
Ratio IC50 [27]: >1.4
Ratio IC50 (HeLa [28]): 6.7

CCCc1cc(C(=O)OC)c(N)s1
IC50 (CCRF-CEM): 6.9 µM
IC50 (MOLT-4): 2.1 µM
IC50 (Raji): 104 µM
IC50 (PC-3): 3.4 µM
IC50 (Huh-7): 2.5 µM
IC50 (CAKI-1): 5.4 µM
IC50 (HeLa [29]): 61 µM
Ratio IC50 [27]: 16
Ratio IC50 (HeLa [28]): 18
